Measured values: ChEMBL document CHEMBL3351709, “Limonoids from the seeds of Swietenia macrophylla with inhibitory activity against dengue virus 2” (J Nat Prod, 2014)

What was measured:
dengue virus type 2 = test: Antiviral activity against dengue virus 2 infected in human HuH7 cells after 72 hrs by Western blot and ECL detection based assay; assay type: functional, organism-based; conditions: Huh-7, 72 h
Outline: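 Huh-7 cells (ATCC) in DMEM with 10% FBS, 1% nonessential amino acids and 1% antibiotic-antimycotic, 37 °C, 5% CO2. Seeded at 5 × 10^4 cells/mL/well for 12–16 h, then infected with DENV-2 strain 16681 at MOI 0.2 for 2 h at 37 °C. Washed with PBS and refed with compound in DMEM–10% FBS. At 72 h p.i., NS2B Western blot with GAPDH loading control and ECL detection. Ribavirin as reference.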

[1] = Cytotoxicity against human HuH7 cells after 72 hrs by MTS assay; assay type: cell-based, Huh-7
[2] = Selectivity index, ratio of CC50 against human HuH7 cells to EC50 against dengue virus 2; assay type: toxicity, cell-based, Huh-7; conditions: read-out: Ratio CC50/EC50

SMILES | EC50 (dengue virus type 2) | CC50 at 72 h [1] | selectivity ratio [2]
CC1(C)C(=O)C=C[C@]2(C)[C@H]3CC[C@@]4(C)[C@H](c5ccoc5)OC(=O)[C@H]5O[C@]54[C@]3(C)[C@H](O)C[C@@H]12 [DEACETYLGEDUNIN] | 12.5 µM | 105 µM | 8.4
C=C1[C@@H]2CC[C@@]3(C)[C@H](c4ccoc4)OC(=O)C[C@]13O[C@H]1CC(=O)C(C)(C)[C@H](CC(=O)OC)[C@]12C [METHYLANGOLENSATE] | 4.3 µM | 116 µM | 27
C/C=C(\C)C(=O)O[C@@H]1[C@H]2C=C3[C@@H]4CC(=O)O[C@@H](c5ccoc5)[C@]4(C)CC[C@@H]3[C@@](C)(C2=O)[C@@H]([C@@H](OC(C)=O)C(=O)OC)C1(C)C | 6.3 µM | 83 µM | 13.2
NC(=O)c1ncn([C@@H]2O[C@H](CO)[C@@H](O)[C@H]2O)n1 [RIBAVIRIN] | 12.6 µM | – | 4.47
CC[C@H](C)C(=O)O[C@@H]1[C@@H]2C(=O)[C@](C)(C3CC[C@]4(C)[C@@H](CC(=O)O[C@H]4c4ccoc4)[C@]34O[C@H]24)[C@@H]([C@@H](O)C(=O)OC)C1(C)C (some centres undefined) | 7.2 µM | > 200 µM | > 27.7
